The results in this text go back to ChEMBL document CHEMBL1124155, “Synthesis and dopamine agonist and antagonist effects of (R)-(-)- and (S)-(+)-11-hydroxy-N-n-propylnoraporphine” (J Med Chem, 1988).

pKi: −log10 of the molar value.

Assay [1] has as its system Rattus norvegicus. Kind of assay: Stereotyped behavior in rat induced by Aporphines after ip administration at 0.3 mg/kg dose. Format: functional. To be noted: route intraperitoneal. Put shortly:
(§1)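 Aporphine given ip to rats (doses 0.3–3.0 mg/kg; saline as 0). Stereotyped behavior rated every 10 min for 1 h. Mean stereotypy score, maximum 18.0, ± SEM, N = 6. Student's t test, p < 0.05.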

The test system of assay [2] is Rattus norvegicus. The assay can be described thus: Stereotyped behavior in rat induced by Aporphines after ip administration at 0 mg/kg dose. Format: functional. To be noted: route intraperitoneal. The gist of the method: as §1
For assay [3], the system named is Rattus norvegicus. Kind of assay: Stereotyped behavior in rat induced by Aporphines after ip administration at 1.0 mg/kg dose. It counts as functional. To be noted: route intraperitoneal. Put shortly: as §1
Assay [4] has as its system Rattus norvegicus. Kind of assay: Stereotyped behavior in rat induced by Aporphines after ip administration at 3.0 mg/kg dose. Format: functional. To be noted: route intraperitoneal. The gist of the method: as §1
Assay [5] deals with Rattus norvegicus. Kind of assay: Effect (3 mg/kg) on motor arousal induced by apomorphine. It counts as functional. Put shortly: (§2)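 Rats received test enantiomer ip immediately before apomorphine (0.3 mg/kg). They were then placed in a microcomputer-controlled electronic activity monitor for 1 h. Read-out was activity counts per hour, mean ± SEM, N = 6. Comparison was against a saline + apomorphine control by Student's t test.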

Assay [6] relates to Rattus norvegicus. The assay can be described thus: Effect (3 mg/kg) on motor arousal induced by apomorphine (0.3 mg/kg) expressed as percent control. Format: functional. The gist of the method:
as §2

Assay [7] has as its target D(1A) dopamine receptor (Rattus norvegicus, UniProt P18901). The assay can be described thus: Binding affinity against Dopamine receptor D1 from rat brain corpus striatal preparations using [3H]SCH-23390.
Assay [8] concerns the target D(2) dopamine receptor (Rattus norvegicus, UniProt P61169). Kind of assay: Binding affinity against Dopamine receptor D2 from rat brain corpus striatal preparations using [3H]spiperone.
Assay [9] addresses Dopamine receptor. The assay can be described thus: Binding affinity against dopamine agonist sites from rat brain corpus striatal preparations using [3H]ADTN.
The subject of assay [10] is Rattus norvegicus. The assay can be described thus: Effect (1 mg/kg) on motor arousal induced by apomorphine (0.3 mg/kg). Format: functional. The gist of the method:
as §2

Assay [11] relates to Rattus norvegicus. Kind of assay: Effect (3 mg/kg) on motor arousal induced by apomorphine (0.3 mg/kg). Format: functional. The gist of the method:
as §2

For assay [12], the system named is Rattus norvegicus. The assay can be described thus: Effect (10 mg/kg) on motor arousal induced by apomorphine (0.3 mg/kg) expressed as percent control. It counts as functional. Put shortly:
as §2

The test system of assay [13] is Rattus norvegicus. The assay can be described thus: Effect (1 mg/kg) on motor arousal induced by apomorphine (0.3 mg/kg) expressed as percent control. It counts as functional. Put shortly: as §2
Assay [14] has as its system Rattus norvegicus. The assay can be described thus: Effect (0.3 mg/kg) on motor arousal induced by apomorphine. It counts as functional. Put shortly:
as §2

The test system of assay [15] is Rattus norvegicus. The assay can be described thus: Effect on motor arousal induced by apomorphine (0.3 mg/kg) expressed as percent control. Format: functional. The gist of the method:
as §2

Sequence of D(1A) dopamine receptor (P18901 whole entry): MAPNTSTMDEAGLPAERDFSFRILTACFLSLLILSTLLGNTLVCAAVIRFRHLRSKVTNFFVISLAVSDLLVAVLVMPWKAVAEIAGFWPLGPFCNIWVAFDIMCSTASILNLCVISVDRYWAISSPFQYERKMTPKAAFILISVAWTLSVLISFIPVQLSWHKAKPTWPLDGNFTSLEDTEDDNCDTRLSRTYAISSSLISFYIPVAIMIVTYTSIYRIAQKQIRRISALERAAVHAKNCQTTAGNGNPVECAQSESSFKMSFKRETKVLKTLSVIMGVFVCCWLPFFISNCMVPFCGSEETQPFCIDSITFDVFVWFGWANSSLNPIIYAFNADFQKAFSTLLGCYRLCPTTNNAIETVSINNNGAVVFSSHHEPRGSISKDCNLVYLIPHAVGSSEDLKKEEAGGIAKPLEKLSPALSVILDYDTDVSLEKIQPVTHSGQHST
Sequence of D(2) dopamine receptor (P61169 whole entry): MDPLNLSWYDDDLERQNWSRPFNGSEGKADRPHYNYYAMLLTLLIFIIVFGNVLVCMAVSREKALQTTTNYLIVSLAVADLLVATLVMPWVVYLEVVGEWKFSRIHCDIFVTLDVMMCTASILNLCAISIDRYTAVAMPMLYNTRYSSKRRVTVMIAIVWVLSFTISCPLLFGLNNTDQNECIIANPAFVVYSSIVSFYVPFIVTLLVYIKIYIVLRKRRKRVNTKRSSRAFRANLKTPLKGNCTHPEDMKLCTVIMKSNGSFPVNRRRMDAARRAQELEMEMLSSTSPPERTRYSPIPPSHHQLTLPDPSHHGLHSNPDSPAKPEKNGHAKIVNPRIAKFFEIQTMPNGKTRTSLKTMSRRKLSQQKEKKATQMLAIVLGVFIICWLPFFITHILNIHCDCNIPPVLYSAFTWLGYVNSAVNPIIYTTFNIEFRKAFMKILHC

As for `CCCN1CCc2cccc3c2[C@H]1Cc1cccc(O)c1-3`, the Activity in assay [1] was determined as 5.7; in assay [2], 0.8; in [3], 9.5; in assay [4], 13.8; in assay [5] it was 764. In [6], the Control is reported as 151%.
Take `CCCN1CCc2cccc3c2[C@@H]1Cc1ccccc1-3`: the negative-log Ki (pKi) is 5.87 in assay [7] and 6.94 in assay [8]. Besides, the inhibitory constant (Ki) in assay [9] is 0.278 µM.
For `CCCN1CCc2cccc3c2[C@@H]1Cc1cccc(O)c1-3`, the Activity in assay [1] is reported as 0.6; in assay [2] it was 0.8; in [3] it was 1.7; in assay [4], 1.3; in assay [10], 410; in assay [11], 218. Further, the Control in assay [12] is reported as 21%; in assay [13], 81%; in [6] it was 43%.
For `CCCN1CCc2cccc3c2[C@H]1Cc1ccccc1-3`, the results for the negative-log Ki (pKi) in assay [7] and in assay [8] were 6.47 and 8.62, respectively. For the same molecule, the inhibitory constant (Ki) in assay [9] turned out to be 0.0011 µM.
As for `CN1CCc2cccc3c2[C@H]1Cc1ccc(O)c(O)c1-3` [APOMORPHINE], the Activity in assay [1] came out at 9.7; in assay [2] it was 0.8; in [3] it was 12.7; in assay [4], 17.5; in [14], 505. The molecule also returned a Control in assay [15] of 100%.

Broadly, the pKi is the Ki on a negative log10 scale, so that one unit is a factor of ten. Lower therefore signals a high Ki. A word on the Ki: it is a measure of affinity in units of concentration, obtained from inhibition or displacement.
